The results in this text go back to ChEMBL document CHEMBL1140002, “Synthesis and biological evaluation of (R)-N-(diarylmethylthio/sulfinyl)ethyl/propyl-piperidine-3-carboxylic acid hydrochlorides as novel GABA uptake inhibitors” (Bioorg Med Chem Lett, 2007).

Each structure is given as a SMILES string. pIC50: −log10 of the molar value. Where a name gives a salt, the structure may show the parent alone.

For the assay, the target named is Sodium- and chloride-dependent GABA transporter 1 (Mus musculus, UniProt P31648). Description: Inhibition of [3H]GABA uptake at mouse GAT1 expressed in D8 cells. The class given is cell-based. The procedure, abridged:
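D8 cells in RPMI1640 with 10% FBS grown to near confluence (~60,000 cells/well), rinsed with PBS, pre-incubated 10 min at rt in HBSS. Stopped by aspirating HBSS, three rapid cold PBS washes, cells solubilized in 2 N NaOH; uptake quantified by liquid scintillation counting.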
With `Cc1ccc(C(SCCCN2CCC[C@@H](C(=O)O)C2)c2ccc(C)cc2)cc1`, the negative logarithm of the IC50 (pIC50) is 4.80. Regarding `COc1ccc(C(SCCCN2CCC[C@@H](C(=O)O)C2)c2ccc(OC)cc2)cc1`, the negative logarithm of the IC50 (pIC50) was 3.92. As for `COc1ccc(C(c2ccc(OC)cc2)[S+]([O-])CCN2CCC[C@@H](C(=O)O)C2)cc1` (stereo partly drawn), the figure is 3.23; as for `Cc1ccccc1C(c1cccc(C)c1C)[S+]([O-])CCN1CCC[C@@H](C(=O)O)C1` (stereo partly drawn), 3.98; as for `O=C(O)[C@@H]1CCCN(CCSC(c2ccccc2)c2ccccc2)C1`, 2.80. As for `COc1ccc(C(SCCN2CCC[C@@H](C(=O)O)C2)c2ccc(OC)cc2)cc1`, the figure is 2.32. For `Cc1ccccc1C(SCCN1CCC[C@@H](C(=O)O)C1)c1cccc(C)c1C` (stereo partly drawn), the pIC50 is 2.67. As for `O=C(O)[C@@H]1CCCN(CCCSC(c2ccccc2)c2ccccc2)C1`, the figure is 4.94. Under `O=C(O)[C@@H]1CCCN(CC[S+]([O-])C(c2ccccc2)c2ccccc2)C1` (stereo partly drawn) stands 6.04; under `Cc1ccc(C(SCCN2CCC[C@@H](C(=O)O)C2)c2ccc(C)cc2)cc1`, 3.62; under `Cc1ccccc1C(SCCCN1CCC[C@@H](C(=O)O)C1)c1cccc(C)c1C` (stereo partly drawn), 4.77. As for `Cc1ccc(C(c2ccc(C)cc2)[S+]([O-])CCN2CCC[C@@H](C(=O)O)C2)cc1` (stereo partly drawn), the figure is 5.93; as for `Cc1ccsc1C(=CCCN1CCC[C@@H](C(=O)O)C1)c1sccc1C` [TIAGABINE HYDROCHLORIDE], 7.10.

Broadly, the pIC50 is −log10 of the IC50, conventionally taken in molar units. A low value points to a large IC50.
